We go through ten compounds from ChEMBL document CHEMBL4334441, “Exploitation of Antibiotic Resistance as a Novel Drug Target: Development of a β-Lactamase-Activated Antibacterial Prodrug” (J Med Chem, 2019).

A short description of data set [1]: Selectivity ratio of MIC for ciprofloxacin-susceptible Escherichia coli CFT073 harboring pSU18 to MIC for ciprofloxacin-susceptible Escherichia coli DH5[alpha]. The class given is ADME.
The subject of data set [2] is Escherichia coli. In words: Growth inhibition of ciprofloxacin-susceptible Escherichia coli CFT073 harboring pSU18 incubated for 18 hrs by broth microdilution method. To be noted: in vivo. The class given is organism-based. A digest of the protocol: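 MIC determination in E. coli CFT073, either wild type or carrying pSU18 (empty pEMP, or encoding CTX-M, NDM-1 or KPC). Dose–response growth curves were run, and each point is the mean ± SEM of n = 3. The MIC is the minimal concentration that inhibits bacterial growth.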
(Dilution methods test growth across graded concentrations, often in twofold steps.)

A short description of data set [3]: Prodrug activation in Escherichia coli DH5[alpha] expressing TEM-116 assessed as bacterial TEM-116 mediated compound hydrolysis at 50 uM incubated for 60 mins by 1H-NMR spectra analysis. As to conditions: bacteria.
The nature of data set [4]: Drug metabolism in CTX-M-1-deficient Escherichia coli DH5[alpha] assessed as compound hydrolysis at 100 uM incubated for 60 mins by 1H-NMR spectra analysis. The format is ADME. To be noted: CTX-M-1-deficient Escherichia coli DH5alpha cells, read-out: Drug metabolism.
Data set [5] in a line: Prodrug activation in Escherichia coli CFT073 harboring CTX-M-1 assessed as bacterial CTX-M-1-mediated compound hydrolysis incubated for 1 hr by 1H-NMR analysis. To be noted: bacteria. A digest of the protocol:
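Whole-cell hydrolysis used E. coli CFT073 carrying pSU18 encoding CTX-M-1. The read-out was percentage of compound hydrolysed after 60 min.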

The subject of data set [6] is Escherichia coli. In words: Growth inhibition of Escherichia coli DH5[alpha] expressing ESBL TEM-116 incubated for 18 hrs by broth microdilution method. The format is functional.
The test system of data set [7] is Escherichia coli. In words: Growth inhibition of ciprofloxacin-susceptible Escherichia coli DH5[alpha] incubated for 18 hrs by broth microdilution method. The class given is organism-based. To be noted: in vivo. The essentials:
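MIC determination against E. coli DH5α, either lacking β-lactamase or expressing the ESBL TEM-116. The MIC is the minimal concentration that inhibits bacterial growth.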

Data set [8] is described as follows: Prodrug activation in Escherichia coli DH5[alpha] expressing beta-lactamase CTX-M-1 assessed as bacterial CTX-M-1-mediated compound hydrolysis at 100 uM incubated for 60 mins by 1H-NMR spectra analysis. As to conditions: bacteria.
Data set [9] concerns Escherichia coli. In words: Growth inhibition of Escherichia coli CFT073 harboring pSU18 and CTX-M-1 incubated for 18 hrs by broth microdilution method. As to conditions: CFT073, 18 h.
In data set [10] the test system is Enterococcus faecalis. Kind of data set: Effect on growth of Enterococcus faecalis GW01 incubated for 18 hrs by broth microdilution method. The class given is organism-based. As to conditions: in vivo.
For data set [11], the system named is Enterococcus faecalis. In words: Effect on growth of Enterococcus faecalis ATCC 29212 incubated for 18 hrs by broth microdilution method. The format is organism-based. As to conditions: in vivo.
Data set [12] addresses DNA gyrase (Escherichia coli) (UniProt P0AES6+P0AES4). As to conditions: 1 uM.
A short description of data set [13]: Drug metabolism in TEM-116-deficient Escherichia coli DH5[alpha] assessed as compound hydrolysis at 100 uM incubated for 90 mins by 1H-NMR spectra analysis. The class given is ADME. To be noted: TEM-116-deficient Escherichia coli DH5alpha cells, read-out: Drug degradation.
The nature of data set [14]: Prodrug activation in Escherichia coli DH5[alpha] expressing TEM-116 assessed as bacterial TEM-116 mediated compound hydrolysis at 100 uM incubated for 90 mins by 1H-NMR spectra analysis. To be noted: bacteria, 1.5 h.

Converted amounts (≈) assume the structure as drawn. The source made the active and inactive calls. The rule behind the calls is not given here.

On to `CC(=O)OCC1=C(C(=O)O)N2C(=O)[C@@H](NC(=O)Cc3cccs3)[C@H]2SC1` [CEPHALOTHIN], for which the Selectivity ratio entry in data set [1] is recorded as “<= 2”. Also, the MIC with Escherichia coli [2] was 25 µM (≈ 9.91 µg/mL); in the data set with Escherichia coli [6] it was 100 µM (≈ 39.6 µg/mL); in the data set with Escherichia coli [7] it was 12.5 µM (≈ 4.96 µg/mL); against Escherichia coli [9], greater than 400 µM. For the same compound, the Drug metabolism in data set [3] amounted to 61%; in data set [5] it was 68%; in data set [8] it was 100%. The metabolised at 1 h, 100 µM in data set [4] is 0%.

In the case of `CC(=O)OCC1=C(C(=O)O)N2C(=O)[C@@H](NC(=O)Cc3ccc(Br)cc3)[C@H]2SC1`, in data set [1], the Selectivity ratio entry is on record as “<= 2”. Further, the MIC is 100 µM (≈ 46.9 µg/mL) in the data set with Escherichia coli [2], 800 µM (≈ 375 µg/mL) against Escherichia coli [6], 200 µM (≈ 93.9 µg/mL) in the data set on Escherichia coli [7] and greater than 400 µM in the data set on Escherichia coli [9]. The Drug metabolism in [5] came to 9%.

`CC(=O)OCC1=C(C(=O)O)N2C(=O)[C@@H](NC(=O)c3ccccc3)[C@H]2SC1`: the Selectivity ratio result in [1] is “<= 2”. The MIC against Escherichia coli [2], against Escherichia coli [6], with Escherichia coli [7] and against Escherichia coli [9] was greater than 400 µM each time. Also, the Drug metabolism in data set [5] amounted to 26%.

With `CCCC(=O)N[C@@H]1C(=O)N2C(C(=O)O)=C(COC(C)=O)CS[C@H]12`, in [1], the Selectivity ratio entry was “<= 2”. The MIC with Escherichia coli [2] was 200 µM (≈ 68.5 µg/mL); in the data set on Escherichia coli [6] it was 400 µM (≈ 137 µg/mL); in the data set on Escherichia coli [7] it was 100 µM (≈ 34.2 µg/mL); in the data set on Escherichia coli [9], greater than 400 µM. Moreover, in [5], the Drug metabolism stood at 25%.

`CC(=O)OCC1=C(C(=O)O)N2C(=O)[C@@H](NC(=O)Cc3ccc(Cl)cc3)[C@H]2SC1`: the Selectivity ratio entry in [1] is reported as “<= 2”. Besides, the MIC is 100 µM (≈ 42.5 µg/mL) in the data set on Escherichia coli [2], 400 µM (≈ 170 µg/mL) with Escherichia coli [6], 100 µM (≈ 42.5 µg/mL) against Escherichia coli [7] and greater than 400 µM in the data set with Escherichia coli [9]. Also, in data set [5], the Drug metabolism is listed as 14%.

On to `CC(=O)OCC1=C(C(=O)O)N2C(=O)[C@@H](NC(=O)Cc3ccc(C)cc3)[C@H]2SC1`, for which the Selectivity ratio result in [1] is given as “<= 2”. For the same compound, the MIC in the data set on Escherichia coli [2] is 100 µM (≈ 40.4 µg/mL); against Escherichia coli [6], 400 µM (≈ 162 µg/mL); in the data set with Escherichia coli [7] it was 100 µM (≈ 40.4 µg/mL); in the data set with Escherichia coli [9], greater than 400 µM. Also, the Drug metabolism in data set [5] came to 7%.

As to `O=C(O)c1cn(C2CC2)c2cc(N3CCNCC3)c(F)cc2c1=O` [CIPROFLOXACIN], the Activity result in the data set on Enterococcus faecalis [10] and with Enterococcus faecalis [11] was “Toxic” in each case. For the same compound, the inhibition result in data set [12] is “Active”.

Take `CC(=O)OCC1=C(C(=O)O)N2C(=O)[C@@H](NC(=O)Cc3ccc(F)cc3)[C@H]2SC1`: the Selectivity ratio result in [1] is “<= 2”. The MIC was 100 µM (≈ 40.8 µg/mL) against Escherichia coli [2], 200 µM (≈ 81.7 µg/mL) against Escherichia coli [6], 100 µM (≈ 40.8 µg/mL) with Escherichia coli [7] and greater than 400 µM in the data set with Escherichia coli [9]. Further, in data set [5], the Drug metabolism worked out at 18%.

Turning to `CC(=O)OCC1=C(C(=O)O)N2C(=O)[C@@H](NC(=O)Cc3ccc(-c4ccccc4)cc3)[C@H]2SC1`, the Selectivity ratio result in data set [1] is on record as “<= 2”. For the same compound, the MIC in the data set on Escherichia coli [2] was greater than 400 µM; with Escherichia coli [6], greater than 800 µM; with Escherichia coli [7] it was greater than 800 µM; in the data set with Escherichia coli [9] it was greater than 400 µM. The metabolised at 1.5 h, 100 µM in [13] amounted to 14%. Further, in data set [4], the metabolised at 1 h, 100 µM turned out to be 0%. In addition, the values for the Drug metabolism in [5], in data set [14] and in [8] were 4%, 69% and 100%, respectively.

`CC(=O)OCC1=C(C(=O)O)N2C(=O)[C@@H](NC(=O)Cc3ccc(Oc4ccccc4)cc3)[C@H]2SC1`: in data set [1], the Selectivity ratio entry was “<= 2”. Moreover, the MIC was greater than 400 µM with Escherichia coli [2], greater than 800 µM against Escherichia coli [6], greater than 800 µM against Escherichia coli [7] and greater than 400 µM with Escherichia coli [9]. In data set [13], the metabolised at 1.5 h, 100 µM was 13%. Further, in data set [4], the metabolised at 1 h, 100 µM was 0%. Moreover, the values for the Drug metabolism in data set [5], in data set [14] and in data set [8] were 4%, 54% and 94%, respectively.
